# Test results published in ChEMBL document CHEMBL2029291, “Synthesis and structure-activity relationships of new quinolone-type molecules against Trypanosoma brucei” (J Med Chem, 2012).
# Where a name gives a salt, the structure may show the parent alone. Calls of active or inactive are those of the source. The rule behind the calls is not given here.
# Legend:
# [1] = Selectivity index, ratio of IC50 for mouse J774.1 cells to IC50 for Trypanosoma brucei brucei TC221; type: toxicity; settings: read-out: Ratio IC50
# [2] = test system: Trypanosoma brucei brucei; assay: Antitrypanosomal activity against Trypanosoma brucei brucei TC221 […] after 48 hrs by alamar blue assay; type: functional, organism-based; settings: for IC50: TC221, 48 h
# Method in brief: (§1)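 Trypomastigote T. b. brucei TC 221 grown in Baltz medium, seeded at 10⁴ per mL and exposed to graded compound concentrations (dissolved in DMSO or 0.1 M NaOH). Incubated at 37 °C, 5% CO₂ for 72 h, with a reading also taken at 48 h. AlamarBlue absorbance read at 550/630 nm. IC50 by linear interpolation; duplicate tests, mean and SD.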
# [3] = test system: Trypanosoma brucei brucei; assay: Antitrypanosomal activity against Trypanosoma brucei brucei TC221 […] after 72 hrs by alamar blue assay; type: functional, organism-based; settings: for IC50: TC221, 72 h; method in brief: as §1
# [4] = Cytotoxicity against mouse J774.1 cells after 48 hrs by alamar blue assay; type: cell-based; settings: J774.1, 48 h
# Method in brief: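 J774.1 macrophages kept in complete Click RPMI, detached by scraping, PBS-washed, suspended at 2 × 10⁶ cells/mL and plated in phenol-red-free RPMI with or without compound. AlamarBlue added and absorbance read 24 and 48 h later. Compound-free wells taken as 100% growth. Effects of cell density, incubation time and DMSO level were controlled. Tested in duplicate.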
# [5] = Lipophilicity, log P of the compound by RP-HPLC analysis; type: physicochemical
# Method in brief: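 LogP by RP-HPLC on a C18 Inertsil ODS-2 column. Mobile phase was methanol/10 mM phosphate buffer pH 7.4 (70:30) at 1.5 mL/min. Samples were at 4 μg/mL, detected at 254.4 nm, and run in duplicate. Capacity ratio was calculated as k′ = (tr − to)/to.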
# Trypanosoma brucei [6] = assay: Antitrypanosomal activity in topoisomerase 2-knockout BSF Trypanosoma brucei assessed as assessed as shrinkage of kinetoplast over time at IC50 concentration after 48 hrs by […]; type: functional, organism-based
# Method in brief: (§2)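 RNAi against mitochondrial topoisomerase II in the BSF mitochondrion marker line. A 500 bp topoII fragment in p2T7-177 was transfected by nucleofection, with puromycin selection at 0.3 μg/mL. RNAi was induced with 1 μg/mL tetracycline. Knockdown was confirmed by Northern blot at 24 h, with tubulin as reference. Growth and DAPI-stained kinetoplast loss were followed over time.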
# Trypanosoma brucei [7] = assay: Antitrypanosomal activity in topoisomerase 2-knockout BSF Trypanosoma brucei assessed as assessed as shrinkage of kinetoplast over time at IC50 concentration after 72 hrs by […]; type: functional, organism-based; method in brief: as §2
# [8] = test system: Trypanosoma brucei brucei; assay: Cell cycle arrest in GFP-labeled Trypanosoma brucei brucei assessed as increase in segregated 1K1N cell population at IC50 concentration after 42 hrs by DAPI staining-based fluorescence microscopic analysis
# [9] = Aqueous solubility of the compound in 35% cremophore RH40, 45% capmul MCM C8, 10% triethylcitrate and 10% ethanol; type: physicochemical; settings: buffer
# Method in brief: (§3)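 Oral preconcentrate of Cremophor RH40 (35%), Capmul MCM C8 (45%), triethylcitrate (10%) and ethanol (10%) was tested for dissolving compound at 10 mg/mL. Stability of the emulsion formed in aqueous solution was observed over time.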
# [10] = test system: Trypanosoma brucei rhodesiense; assay: Antitrypanosomal activity against Trypanosoma brucei rhodesiense STIB900 infected in NMRI mouse at 50 mg/kg, po administered on day 3 to 6 post infection measured every second day up to 6 days post infection; type: functional, organism-based; set-up: dose 50 mg/kg
# Method in brief: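 Acute mouse model with T. b. rhodesiense STIB900-infected NMRI mice. Compound was given orally as a 1:1 aqueous dilution of a 10 mg/mL preconcentrate (Cremophor RH40 35%, Capmul MCM C8 45%, triethylcitrate 10%, ethanol 10%). An untreated control group was included. Parasitemia was checked every second day to day 6, and survival was recorded. Aparasitemic survivors at 60 days were counted as cured.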
# [11] = Aqueous solubility of the compound in 10% Cremophore RH40; type: physicochemical; settings: buffer
# Method in brief: (§4)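 Water solubility was assessed after adding 10% Tween 80 or 10% Cremophor RH40 to the compound.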
# [12] = Selectivity index, ratio of IC50 for mouse J774.1 cells to IC50 for Trypanosoma brucei rhodesiense STIB900; type: toxicity; settings: read-out: Ratio IC50
# Method in brief: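 Selectivity index is the J774.1 IC50 divided by the trypanosome IC50. J774.1 macrophages were kept in complete Click RPMI, washed, and plated in phenol red-free RPMI with compound. AlamarBlue was added and plates were read 24 and 48 h later. Absorbance without compound was set as 100% growth.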
# [13] = Aqueous solubility of the compound in 10% Tween 80; type: physicochemical; settings: buffer; method in brief: as §4
# [14] = Chemical stability of the compound in 35% cremophore RH40, 45% capmul MCM C8, 10% triethylcitrate and 10% ethanol after 24 hrs; type: physicochemical; method in brief: as §3
# [15] = test system: Trypanosoma brucei rhodesiense; assay: Antitrypanosomal activity against Trypanosoma brucei rhodesiense STIB900 […] after 48 hrs by alamar blue assay; type: functional, organism-based
IC50 [2],IC50 [3],SMILES,selectivity ratio [1],IC50 [4],other results
4.6 µM,4.84 µM,CCCn1cc(C(=O)NCc2ccco2)c(=O)c2cc(F)c(N3CCC(C(N)=O)CC3)cc21,12.4,56.9 µM,–
> 40 µM,> 40 µM,CCCCn1cc(C(=O)O)c(=O)c2cc(F)c(N3CCC(C(N)=O)CC3)cc21,> 2.5,> 100 µM,–
0.0029 µM,–,N=C(N)c1ccc(OCCCCCOc2ccc(C(=N)N)cc2)cc1 [PENTAMIDINE ISETHIONATE],–,–,–
> 40 µM,> 40 µM,CCCn1cc(C(=O)O)c(=O)c2cc(F)c(Cl)cc21,> 2.5,> 100 µM,–
0.75 µM,1.25 µM,CCCn1cc(C(=O)NCc2ccccc2)c(=O)c2cc(F)c(N3CCC(C(N)=O)CC3)cc21,58.3,43.7 µM,logP ([5]; read-out: logP): 2.4
1.07 µM,1.91 µM,NC(=O)C1CCN(c2cc3c(cc2F)c(=O)c(C(=O)NCc2ccccc2)cn3C2CC2)CC1,47.9,51.2 µM,logP ([5]; read-out: logP): 2.4
> 40 µM,> 40 µM,NC(=O)C1CCN(c2cc3c(cc2F)c(=O)c(C(=O)O)cn3C2CC2)CC1,> 2.5,> 100 µM,–
14.6 µM,18.1 µM,CCCCn1cc(C(=O)O)c(=O)c2cc(F)c(N3CCCCC3)cc21,6.39,93 µM,–
22.9 µM,–,NCCCC(N)(C(=O)O)C(F)F (configuration not stated) [EFLORNITHINE HYDROCHLORIDE],–,–,–
8.89 µM,12.1 µM,NC(=O)C1CCN(c2cc3c(cc2F)c(=O)c(C(=O)NCc2ccco2)cn3C2CC2)CC1,> 11.2,> 100 µM,–
> 40 µM,> 40 µM,CCCCn1cc(C(=O)O)c(=O)c2cc(F)c(N(C)C)cc21,> 2.5,> 100 µM,–
2.28 µM,3.12 µM,CCCn1cc(C(=O)NCc2ccc(OC)cc2)c(=O)c2cc(F)c(N3CCC(C(N)=O)CC3)cc21,18.2,41.4 µM,–
> 40 µM,> 40 µM,CCn1cc(C(=O)Nc2ccc(Cl)c(F)c2)c(=O)c2ccc(C(F)(F)F)cc21,> 2.5,> 100 µM,–
> 40 µM,> 40 µM,CCCn1cc(C(=O)O)c(=O)c2cc(F)c(N3CCC(C(N)=O)CC3)cc21,> 2.5,> 100 µM,–
19.2 µM,22.2 µM,CCCCn1cc(C(=O)O)c(=O)c2cc(F)c(N3CCOCC3)cc21,> 5.21,> 100 µM,–
0.31 µM,–,Cc1ccc(C(=O)Nc2ccc(S(=O)(=O)O)c3cc(S(=O)(=O)O)cc(S(=O)(=O)O)c23)cc1NC(=O)c1cccc(NC(=O)Nc2cccc(C(=O)Nc3cc(C(=O)Nc4ccc(S(=O)(=O)O)c5cc(S(=O)(=O)O)cc(S(=O)(=O)O)c45)ccc3C)c2)c1 [SURAMIN HEXASODIUM],–,–,–
> 40 µM,> 40 µM,CCCCn1cc(C(=O)O)c(=O)c2cc(F)c(Cl)cc21,> 2.5,> 100 µM,–
> 40 µM,> 40 µM,CCn1cc(C(=O)O)c(=O)c2ccc(C(F)(F)F)cc21,> 2.5,> 100 µM,–
2.75 µM,2.56 µM,COc1ccc(CNC(=O)c2cn(C3CC3)c3cc(N4CCC(C(N)=O)CC4)c(F)cc3c2=O)cc1,> 36.4,> 100 µM,–
17.2 µM,23 µM,CCCCn1cc(C(=O)O)c(=O)c2cc(F)c(N(C)Cc3ccccc3)cc21,2.51,43.2 µM,–
7.31 µM,6.37 µM,CCn1cc(C(=O)NCc2ccc(OC)cc2)c(=O)c2ccc(C(F)(F)F)cc21,> 13.7,> 100 µM,–

# Continued, compound first:
SMILES,IC50 [2],IC50 [3],selectivity ratio [1],IC50 [4],other results
CCCCn1cc(C(=O)NCc2ccccc2)c(=O)c2cc(F)c(N(C)C)cc21,0.68 µM,0.92 µM,> 147,> 100 µM,logP ([5]; read-out: logP): 2.4
CCCCn1cc(C(=O)NCc2ccco2)c(=O)c2cc(F)c(N3CCC(C(N)=O)CC3)cc21,1.03 µM,1.84 µM,40.2,41.4 µM,logP ([5]; read-out: logP): 2.4
CCCCn1cc(C(=O)NCc2ccc(OC)cc2)c(=O)c2cc(F)c(N3CCC(C(N)=O)CC3)cc21,0.78 µM,1.45 µM,52.3,40.8 µM,Activity (Trypanosoma brucei [6]): Active; Activity (Trypanosoma brucei [7]): Active; Activity [8]: Active; logP ([5]; read-out: logP): 2.4
CCCCn1cc(C(=O)NCc2ccccc2)c(=O)c2cc(F)c(N3CCC(C(N)=O)CC3)cc21,1.09 µM,1.98 µM,43.1,47 µM,logP ([5]; read-out: logP): 2.4
CCCCn1cc(C(=O)NCc2ccc([N+](=O)[O-])cc2)c(=O)c2cc(F)c(N3CCC(C(N)=O)CC3)cc21,0.54 µM,0.58 µM,> 185,> 100 µM,logP ([5]; read-out: logP): 2.4
CCCCn1cc(C(=O)NCc2ccc(O)cc2)c(=O)c2cc(F)c(N3CCC(C(N)=O)CC3)cc21,3.09 µM,5.12 µM,13.5,41.6 µM,–
CCCCn1cc(C(=O)NCc2ccccc2)c(=O)c2cc(F)c(-c3ccccc3)cc21,> 40 µM,> 40 µM,> 2.5,> 100 µM,–
CCCCn1cc(C(=O)NCc2ccccc2)c(=O)c2cc(F)c(N(C)Cc3ccccc3)cc21,5.4 µM,10.8 µM,15.9,86 µM,–
CCOC(=O)c1c[nH]c2cc(Cl)c(F)cc2c1=O,–,–,–,–,Activity [2]: inactive; Activity [3]: inactive
CCCCn1cc(C(=O)NCc2ccccc2)c(=O)c2cc(F)c(N3CCOCC3)cc21,0.047 µM,0.05 µM,1140,57 µM,Activity (Trypanosoma brucei [6]): Active; Activity (Trypanosoma brucei [7]): Active; solubility [9]: soluble; Activity [8]: Active; Activity [10]: inactive; solubility [11]: Insoluble; selectivity ratio [12]: 6330; logP [5]: 2.4; solubility [13]: Insoluble; Stability [14]: Stable; IC50 [15]: 9 nM
CCOC(=O)c1cnc2cc(C(F)(F)F)ccc2c1O,–,–,–,–,Activity [2]: inactive; Activity [3]: inactive
CCCCn1cc(C(=O)NCc2ccc(OC)c([N+](=O)[O-])c2)c(=O)c2cc(F)c(N3CCC(C(N)=O)CC3)cc21,3.07 µM,4.14 µM,> 32.6,> 100 µM,–
O=C(O)c1cn(C2CC2)c2cc(N3CCNCC3)c(F)cc2c1=O,–,–,–,–,Activity [8]: Active
Nc1nc(N)nc(Nc2ccc([As]3SCC(CO)S3)cc2)n1 (configuration not stated) [MELARSOPROL],0.0026 µM,–,–,–,–
CCCCn1cc(C(=O)NCc2ccccc2)c(=O)c2cc(F)c(N3CCCCC3)cc21,0.67 µM,1.04 µM,71.3,47.8 µM,logP ([5]; read-out: logP): 2.4
